T cruzi repl – blocks replication of Trypanosoma cruzi; T. cruzi beta-gal in NIH3T3, luminescence, 90 h; inhibition, % (test concentration not listed); hit rate 1.4% among 300,000; AID 1885;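 active = mean inhibition across valid replicates above about 55%, limit read from the data; inconclusive = mean below that limit but half or more replicates reach it; inactive = mean below it, under half of replicates reach it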;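 also: signal also drops with host cell toxicity which is not excluded here; higher percent means less beta-gal luminescence so fewer parasites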
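Read-out: Parasite load inhibition, % | Test system: Mouse NIH/3T3 fibroblasts infected with β-gal-expressing T. cruzi Tulahuen C4 | Amount: 5,000 cells/well | Medium: DMEM, 2% fetal bovine serum | Signal: GalScreen β-gal luminescence, detergent lysis, 60 min | Timing: 3 h attach, ≥90 h co-culture | Also added: Tulahuen C4 trypomastigotes, 5000/well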
GPR7 antag – blocks human GPR7 receptor signaling | hit rate 1.1% among 290,000 | inhibition, % at 4.4 µM | P48145 | AID 1861 | GPR7-expressing cells, fluorescence antagonist assay; in the data active = inhibition above about 16%, passing the limit was not always enough;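 also: cells stimulated with the agonist NPW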
Target sequence (P48145 whole entry, looked up): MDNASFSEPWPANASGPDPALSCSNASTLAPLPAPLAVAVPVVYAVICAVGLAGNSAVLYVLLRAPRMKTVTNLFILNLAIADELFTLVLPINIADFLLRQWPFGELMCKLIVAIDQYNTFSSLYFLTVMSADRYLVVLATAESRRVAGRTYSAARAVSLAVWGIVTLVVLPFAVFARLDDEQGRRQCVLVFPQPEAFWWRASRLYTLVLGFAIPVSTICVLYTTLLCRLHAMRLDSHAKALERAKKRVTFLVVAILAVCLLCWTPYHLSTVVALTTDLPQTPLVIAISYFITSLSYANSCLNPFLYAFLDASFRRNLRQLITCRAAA
Jurkat NFkB inh – lowers PMA/ionomycin-induced NF-kB signal in Jurkat cells. inhibition, % at 4 µM. AID 435003. PMA/ionomycin-induced NF-kB luciferase reporter, luminescence. hit rate 0.53% among 330,000; in the data active = inhibition above about 50%
697 NFkB inh – lowers PMA/ionomycin-induced NF-kB signal in 697 B cells | 697 B-cell NF-kB luciferase reporter, 16 h | hit rate 0.33% among 330,000 | inhibition, % at 4 µM; in the data active = inhibition above about 35%
HSF-1 act – increases HSF-1 driven luciferase reporter signal. activation, % at 9 µM. hit rate 1.7% among 300,000. NIH3T3-HGL HSF-1 luciferase reporter, MG132, 8 h; 100% = twice DMSO control signal;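 active = mean replicate activation of at least 50% with a set share of replicates each reaching 50%; inconclusive = only one of those two conditions met; inactive = mean below 50% and too few replicates reaching it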
HSF1 inh – HSF1 inhibition | NIH3T3-HGL HSE-luciferase, MG132-induced, luminescence 8 h; active compounds read low | activity change, negative = inhibition, % at 7.5 µM (by protocol) | hit rate 0.77% among 300,000 | AID 2098;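 active = more than half of replicate wells show activity change below -50%, luminescence cut by over half; inconclusive = some wells, but at most half, below -50%; inactive = no replicate well below -50%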;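 also: luciferase reports HSF-1 transcriptional activity via heat shock element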
Jurkat NFkB conf – inhibitors of the PMA/ionomycin-induced NF-kB reporter in Jurkat cells, retest; shares compounds with Jurkat NFkB inh; Jurkat NF-kB luciferase, 16 h; inhibition, % at 4 µM; hit rate 27% among 2,700; AID 435020;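 active = inhibition reaching about 45% at 4 µM in either replicate, limit read from the data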
Of the large screens only hits and unclear results are named; the others gave an inactive call (follow-up assays come after a bar, where shown). Sampled rows, rich in hits. Any-hit rate of the full collection: about 4.8%.

O=C(Nc1ccncc1)Nc1cccc(F)c1	none
COc1cc(OC)c(NS(=O)(=O)c2c(C(=O)N3CCCCC3)c(C)n(C)c2C)cc1Cl	none
Cc1cc(C)c2ccc(N)nc2c1O	Jurkat NFkB inh 52 | Jurkat NFkB conf inactive
CCN1/C(=C/c2ccc3ccccc3[n+]2CC)C=Cc2ccccc21	GPR7 antag 53.0, Jurkat NFkB inh 97.0 | Jurkat NFkB conf 71.2
COc1ccccc1NS(=O)(=O)c1cc(-c2cnc(C3CC3)o2)ccc1C	none
COc1ccccc1C1c2ccc3ccccc3c2Oc2ncn(CCCO)c(=N)c21 (stereo not given)	none
COc1ccc(NC(=O)/C(Cl)=C(/Cl)S(=O)Cc2ccccc2)cn1 (stereo not given)	GPR7 antag 40.2, Jurkat NFkB inh 95.0, HSF1 inh -93.5 | Jurkat NFkB conf 98.4
CCOC(=O)c1c(N)sc(C(=O)Nc2ccccc2)c1C	none | Jurkat NFkB conf inactive
C/C(CCc1ccco1)=N/NC(=O)CCC(=O)Nc1ccc(Br)cc1	none
Cc1cccc(N(C(=O)c2snc(C(N)=O)c2N)C(C(=O)NC2CCCC2)c2ccco2)c1 (stereo not given)	none
COc1ccc(C[C@H]2CN3C(=NC[C@@H]3C(C)C)N2CCNC(=O)CCC2CCCCC2)cc1	none
CC(C)c1ccc(NC(=O)c2cccc(Br)c2)cc1	HSF-1 act 77.9 | Jurkat NFkB conf inactive
Clc1ccc(-c2nnc(-c3ccccc3Cl)o2)cc1	none | Jurkat NFkB conf inactive
COc1ccc(C2c3ccc4ccccc4c3Oc3ncn(CCCN(C)C)c(=N)c32)cc1 (stereo not given)	Jurkat NFkB inh 52 | Jurkat NFkB conf inactive
CCCCCCCCCCCCCCCC[n+]1cccc(C(=O)N(CC)CC)c1	Jurkat NFkB inh 85.7 | Jurkat NFkB conf 74.8
O=S(=O)(Nc1ccccc1)c1ccc(-c2cnc(C3CC3)o2)cc1	Jurkat NFkB inh 52.7 | Jurkat NFkB conf inactive
Cn1c2ccccc2c2ncn(CCCN3CCOCC3)c(=O)c21	none
CCN1C(=O)[C@H]2[C@H]3CN=C(SCc4ccccc4)N3[C@@](CC)(C(=O)OC)[C@H]2C1=O	none (no result: T cruzi repl, GPR7 antag, Jurkat NFkB inh, HSF-1 act, HSF1 inh)
O=C(O)c1ccc(COc2ccc(CO)cc2Cl)cc1	none
COc1ccc(S(=O)(=O)Oc2cccc(/C=N/N=C3/NC(=O)C(CC(=O)O)S3)c2)cc1 (stereo not given)	none
CCc1ccc(-n2nc3cc(C)c(N)cc3n2)cc1	none | Jurkat NFkB conf inactive
O=C(CCc1nnc2ccc(NCc3ccco3)nn12)N1CCN(c2ccc(F)cc2)CC1	none
Fc1ccccc1CSc1nc2ccccc2[nH]1	HSF-1 act 71.4 | Jurkat NFkB conf inactive
Cc1ccc(NC(=O)CC2=NC(=O)C(CC(=O)Nc3ccccc3C)S2)cc1 (stereo not given)	none
COc1ccccc1NC(CC(=O)c1ccccc1)C(=O)OCC(=O)c1ccc(Br)cc1 (stereo not given)	none | Jurkat NFkB conf inactive
COC(CNC(=O)CN1CCN(Cc2ccc(F)cc2Cl)C1=O)OC	none
Cc1ccc(-n2nnnc2SCC(=O)Nc2ccc(N3CCN(C)CC3)cc2)c(C)c1	none
NS(=O)(=O)c1ccc(CCNC(=O)C(=O)NCC2OCCN2S(=O)(=O)c2ccc(F)cc2)cc1 (stereo not given)	none
COC(=O)c1ccc2nc(Nc3nc4c(F)cc(F)cc4s3)sc2c1	Jurkat NFkB inh 63.2, HSF1 inh -87.8 | Jurkat NFkB conf 92.1
O=C(CNC(=O)c1ccco1)N=Nc1c(O)n(CCc2ccccc2)c2ccccc12	Jurkat NFkB inh 66.8 | Jurkat NFkB conf 51.4
CC(C)(C)c1ccc(Oc2ccc(NC(=O)c3ccco3)cn2)cc1	Jurkat NFkB inh 53.0, HSF1 inh inconclusive | Jurkat NFkB conf inactive
CC1CCN(S(=O)(=O)c2ccc(NC(=O)c3ccncc3)cc2)CC1	none
COc1cccc2cc(-c3csc(NC(=O)CCC(=O)NCCCN4CCC(C)CC4)n3)c(=O)oc12	none | Jurkat NFkB conf inactive
COc1ccc(CC(=O)Nc2cccc(C(=O)Nc3cccc(C)c3)c2)cc1	none
CC(Sc1ccccc1)C(=O)NNC(=O)c1ccncc1 (stereo not given)	none (no result: GPR7 antag)
CCOc1cc(/C=N/OC(C)=O)ccc1OCc1ccccc1	none
Cc1cc(C(=O)Nc2ccc3c(c2)OCCO3)ccc1[N+](=O)[O-]	none | Jurkat NFkB conf inactive
Cc1ccc(Cl)c(N/C=C/C(=O)c2ccccc2)c1	none | Jurkat NFkB conf inactive
CCc1ccc(NC(=O)Cc2c(C(=O)O)n(C)c3ccccc23)cc1	none
COc1ccc2cc(CN(CC3CCCO3)C(=S)Nc3ccccc3)c(=O)[nH]c2c1 (stereo not given)	none | Jurkat NFkB conf inactive
O=C(CC(Nc1ccccc1Cl)C(=O)OCC(=O)c1cccs1)c1ccccc1 (stereo not given)	HSF1 inh -58.2 | Jurkat NFkB conf inactive
Cc1ccc(NCCC(=O)c2cccs2)cc1C	none | Jurkat NFkB conf inactive
Brc1ccc(-c2cn3ccccc3n2)s1	none | Jurkat NFkB conf inactive
CC(=O)c1sc(NC(=O)c2ccc(C(C)(C)C)cc2)nc1C	none | Jurkat NFkB conf inactive
CCOC(=O)c1c(N)sc(C(=O)Nc2ccccc2F)c1C	HSF-1 act 95 | Jurkat NFkB conf inactive
c1ccc(Cn2ccc(-c3cnc(-c4ccccc4)s3)n2)cc1	HSF-1 act 74 | Jurkat NFkB conf inactive
CCOC(=O)C1=C(C)NC(SC)=C(C#N)C1CC(C)C (stereo not given)	Jurkat NFkB inh 57.1 (no result: T cruzi repl) | Jurkat NFkB conf inactive
CCOc1cc(-c2cc(-c3ccc(C)cc3)nc(N)c2C#N)ccc1O	Jurkat NFkB inh 51.1 | Jurkat NFkB conf inactive
Nc1nonc1C(=O)N/N=C/c1ccc(-c2cccc(C(=O)O)c2)o1	none
COc1ccc(CS(=O)(=O)/C(Cl)=C(/Cl)C(=O)Nc2ccc(OC)nc2)cc1	GPR7 antag 39.2, Jurkat NFkB inh 80.6 | Jurkat NFkB conf 84.8
CNS(=O)(=O)c1cnccc1N1CCN(c2cccc(Cl)c2)CC1	none
O=C1Nc2cc(C(=O)NCCCN3CCOCC3)ccc2S/C1=C/c1cccc(Cl)c1	none
c1csc(-c2nnc(-c3ccc(N4CCOCC4)cc3)o2)c1	none | Jurkat NFkB conf inactive
CC1(C)CC(=O)N(Cc2ccccc2)C(=O)C1	none
O=C(COc1ccc(C(=O)c2ccccc2)cc1)NCc1ccc(F)cc1	Jurkat NFkB inh 69 | Jurkat NFkB conf inactive
Cc1ccc(S(=O)(=O)NCCSc2nncn2C)cc1	none
COC(=O)c1ccc(-n2nnnc2SCC(=O)Nc2ccccc2C(=O)OC)cc1	none (no result: Jurkat NFkB inh, 697 NFkB inh)

From PubChem BioAssay
